Measurements pooled from the literature.
Compare with care: the assays were run in different laboratories.
Target: Serine/threonine-protein kinase 33 (STK33, Homo sapiens, UniProt Q9BYT3)

Compound | assay | setting | endpoint | value
CS(=O)(=O)N1CCCC(NC(=O)[C@H](CCC2CCCCC2)NC(=O)c2ccc(CNc3ncnc4c3nnn4-c3ccccc3)cc2)C1 (stereo partly shown) | cell-free assay, competition with immobilised ligand | 0.1 µM | remaining binding | 84%
CC(C)c1ccc(NC(=O)c2cccs2)c(-c2nc3ccccc3[nH]c2=O)c1 | enzyme activity, inhibitor | 1 µM | activity vs control | 39%
O=C(Nc1cnn(-c2csc(C(=O)NC3COC3)c2)c1)Nc1c(F)cccc1Cl | enzyme activity, inhibitor | 5 µM | remaining activity | 81.8%
CN1CC(Oc2cnc(C#N)cc2-c2ccn3nc(NC(=O)C4CC4)cc3c2)C1 | enzyme activity, inhibitor | 1 µM | inhibition | -3%
CCc1ccccc1C(=O)Nc1n[nH]c2c(C)c(F)c(C3C(C#N)=C(C)N(C)C(C)=C3C#N)cc12 | cell-free assay, competition with immobilised ligand | 1 µM | remaining binding | 100%
Cc1sc(C(=O)NC2COC2)cc1-n1cc(NC(=O)Nc2c(F)cccc2Cl)cn1 | enzyme activity, inhibitor | 10 µM | remaining activity | 87.6%
Cn1cnc(Br)c1C1=CN(c2ncnc3[nH]cnc23)CCS1 | enzyme activity, inhibitor, radiometric | 50 nM | inhibition | 35.8%
COc1cc(-c2cn(C3CCc4ccccc4N(CC(F)(F)F)C3=O)nn2)ccc1-n1ccc(C)n1 (stereo not shown) | cell-free assay, competition with immobilised ligand | 1 µM | remaining binding | 100%
Cc1cnc(NC2CCOCC2)nc1-n1cnc(C(=O)NC(CN)c2cc(F)cc(Cl)c2)c1 (stereo not shown) | enzyme activity, inhibitor, radiometric | 1 µM | remaining activity | 71%
Cn1cncc1C1=CN(c2ncnc3[nH]cnc23)CCS1 | enzyme activity, inhibitor, radiometric | 50 nM | inhibition | 23.6%
Nc1ncnc2occ(-c3ccc(NC(=O)Nc4cc(C(F)(F)F)ccc4F)cc3)c12 | enzyme activity, inhibitor | 20 µM | remaining activity | 4.3%
CCCCN(CCCC)C(=O)CN1C[C@H](c2cc(OC)c3c(c2)OCO3)[C@@H](C(=O)O)[C@@H]1CC(C)(C)CCC | cell-free assay, competition with immobilised ligand | 1 µM | remaining binding | 100%
FC(F)(F)Oc1cccc(-c2cnc3ccc(-c4ccncc4)nn23)c1 | enzyme activity, inhibitor, radiometric | 5 µM | activity vs control | 100%
COc1cc(/C=C/C(=O)CC(=O)/C=C/c2ccc(O)c(OC)c2)ccc1O | enzyme activity, inhibitor | 1 µM | activity vs control | 25%
Cc1cc(NC(=O)c2cccc3cc(-c4cccc5[nH]nc(N)c45)ccc23)ccc1F | enzyme activity, inhibitor | 0.1 µM | activity vs control | 126%
CCN(CC)c1ccc(C2=NNC(=O)CC2C)cc1[N+](=O)[O-] (stereo not shown) | enzyme activity, inhibitor | 10 µM | remaining activity | 102%
Cc1cc(NC(=O)c2cccc(S(F)(F)(F)(F)F)c2)cc(-n2ccn3nc(-c4cccnc4)cc23)c1 | cell-free assay, competition with immobilised ligand | 1 µM | remaining binding | 87.8%
COc1cc(Nc2cnc(C#N)c(O[C@H](C)CN(C)C)n2)ncc1-c1cnn(C)c1 | enzyme activity, inhibitor, radiometric | 1 µM | remaining activity | 59%
Cc1ccc(Nc2nccc(N(C)c3ccc4c(C)n(C)nc4c3)n2)cc1S(N)(=O)=O | enzyme activity, inhibitor | 10 µM | inhibition | 34%
